Results published in ChEMBL document CHEMBL1129448, “Neurosteroid analogues. 4. The effect of methyl substitution at the C-5 and C-10 positions of neurosteroids on electrophysiological activity at GABAA receptors” (1996).

Legend:
Rattus norvegicus [1] = species: Rattus norvegicus; test: Compound was evaluated at 10 uM GABA-mediated current in cultured postnatal rat hippocampal neurons; type: functional
Procedure, shortened: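 Whole-cell voltage clamp of cultured postnatal rat hippocampal neurons held at -60 mV. Compound at 10 µM was co-applied with 2 µM GABA by pressure ejection (500 ms jet, 10-20 psi) from a pipet within 5 µm of the cell. Pipet solution was CsCl-based, pH 7.3. DMSO final <0.2%. Current is given as % of 2 µM GABA alone (100% = no change). Mean ± SEM, N cells.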

Rattus norvegicus [2] = species: Rattus norvegicus; test: Compound was evaluated at 10 uM for its ability to initiate (gate) a current in the absence of GABA in cultured postnatal rat hippocampal neurons; type: functional; design: unit not given here
Procedure, shortened: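 Whole-cell voltage clamp of cultured postnatal rat hippocampal neurons at -60 mV. Compound at 10 µM was applied without GABA by pressure ejection (500 ms, 10-20 psi) from a pipet within 5 µm. CsCl-based pipet solution, pH 7.3. DMSO final <0.2%. Peak directly gated current is expressed relative to the same cell's response to 2 µM GABA alone. Mean ± SEM, N cells.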

SMILES	Potentation (Rattus norvegicus [1])	Gated current (Rattus norvegicus [2])
C[C@]12CC[C@@H]3[C@H](CC[C@]4(C)[C@@H](C#N)CC[C@@H]34)[C@H]1CC[C@@H](O)C2	452	28
CC(=O)[C@H]1CC[C@H]2[C@@H]3CCC4(C)C[C@H](O)CC[C@@H]4[C@H]3CC[C@]12C (stereo partly drawn)	110	0
CC(=O)[C@H]1CC[C@H]2[C@@H]3CC[C@H]4C[C@H](O)CC[C@]4(C)[C@H]3CC[C@]12C [BREXANOLONE]	1111	26
CC(=O)[C@H]1CC[C@H]2[C@@H]3CCC4C[C@H](O)CC[C@@H]4[C@H]3CC[C@]12C (stereo partly drawn)	926	46
C[C@]12CC[C@@H](O)C[C@@H]1CC[C@@H]1[C@@H]2CC[C@]2(C)[C@@H](C#N)CC[C@@H]12	1829	32
C[C@]12CC[C@@H](O)C[C@H]1CC[C@@H]1[C@@H]2CC[C@]2(C)[C@@H](C#N)CC[C@@H]12	1297	68
CC(=O)[C@H]1CC[C@H]2[C@@H]3CC[C@@H]4C[C@H](O)CC[C@@H]4[C@H]3CC[C@]12C	754	110
C[C@]12CC[C@H]3[C@@H](CCC4C[C@H](O)CC[C@@H]43)[C@@H]1CC[C@@H]2C#N (stereo partly drawn)	1721	42
CC12CC[C@@H]3[C@H](CC[C@]4(C)[C@@H](C#N)CC[C@@H]34)[C@H]1CC[C@@H](O)C2 (stereo partly drawn)	92	0
C[C@]12CC[C@H]3[C@@H](CC[C@@H]4C[C@H](O)CC[C@@H]43)[C@@H]1CC[C@@H]2C#N	1823	41
CC(=O)[C@H]1CC[C@H]2[C@@H]3CC[C@@H]4C[C@H](O)CC[C@]4(C)[C@H]3CC[C@]12C [ELTANOLONE]	1023	49
CC(=O)[C@H]1CC[C@H]2[C@@H]3CC[C@]4(C)C[C@H](O)CC[C@]4(C)[C@H]3CC[C@]12C	498	24
CC(=O)[C@H]1CC[C@H]2[C@@H]3CC[C@]4(C)C[C@H](O)CC[C@@H]4[C@H]3CC[C@]12C	652	12
CC(=O)[C@H]1CC[C@H]2[C@@H]3CCC4(C)C[C@H](O)CC[C@]4(C)[C@H]3CC[C@]12C (stereo partly drawn)	294	3
